For experiment [1], the target named is T1, Serine/threonine-protein kinase Chk1 (Homo sapiens) (UniProt O14757).
T1 sequence (whole entry): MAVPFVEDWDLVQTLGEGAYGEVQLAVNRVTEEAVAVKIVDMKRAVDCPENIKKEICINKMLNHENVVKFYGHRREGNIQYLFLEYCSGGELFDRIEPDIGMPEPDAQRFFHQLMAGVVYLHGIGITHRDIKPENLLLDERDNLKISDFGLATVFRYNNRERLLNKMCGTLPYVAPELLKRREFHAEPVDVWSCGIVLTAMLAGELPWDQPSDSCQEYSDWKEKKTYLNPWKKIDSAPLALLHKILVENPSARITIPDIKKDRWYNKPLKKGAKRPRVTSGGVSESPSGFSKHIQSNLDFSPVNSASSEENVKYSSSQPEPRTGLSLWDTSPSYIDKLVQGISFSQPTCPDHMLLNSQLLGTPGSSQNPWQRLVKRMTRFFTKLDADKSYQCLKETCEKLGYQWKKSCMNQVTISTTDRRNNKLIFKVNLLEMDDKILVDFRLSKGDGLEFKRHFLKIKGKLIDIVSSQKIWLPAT
Description: Inhibition of human recombinant Chk1 at 10 uM. In a few lines:
(§1)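 Chk1 activity measured by K-LISA checkpoint kit ELISA, following phosphorylation of a Cdc25 substrate peptide. Absorbance read at 450/540 nm. Inhibition calculated from activity with versus without compound. IC50 is the concentration inhibiting peptide phosphorylation. Values are the mean of three separate determinations.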

Experiment [2] deals with ML-1a. Description: Cytotoxicity against human ML-1a cells up to 10 uM after 48 hrs. The format is functional, cell-based. In a few lines: (§2)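 Cells grown in RPMI 1640 with 10% FBS at 37 °C, 5% CO2. Exponentially growing cells seeded, treated after 24 h with compound for 48 h. Viability read by CCK-8 (2 h development, absorbance 450 nm), expressed as percent of untreated control. Three separate experiments, each in triplicate.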

Experiment [3] deals with T2, Serine/threonine-protein kinase Chk1 (Homo sapiens, UniProt O14757).
T2 sequence (O14757 whole entry): T1 sequence (whole entry)
Description: Inhibition of human recombinant Chk1. In a few lines:
as §1

Experiment [4] deals with CCRF-CEM. The experiment in a line: Cytotoxicity against human CCRF-CEM cells up to 10 uM after 48 hrs. The format is functional, cell-based. The procedure, abridged: as §2
The target in experiment [5] is T3, Calcium/calmodulin-dependent protein kinase type IV (Homo sapiens) (UniProt Q16566).
T3 sequence (whole entry): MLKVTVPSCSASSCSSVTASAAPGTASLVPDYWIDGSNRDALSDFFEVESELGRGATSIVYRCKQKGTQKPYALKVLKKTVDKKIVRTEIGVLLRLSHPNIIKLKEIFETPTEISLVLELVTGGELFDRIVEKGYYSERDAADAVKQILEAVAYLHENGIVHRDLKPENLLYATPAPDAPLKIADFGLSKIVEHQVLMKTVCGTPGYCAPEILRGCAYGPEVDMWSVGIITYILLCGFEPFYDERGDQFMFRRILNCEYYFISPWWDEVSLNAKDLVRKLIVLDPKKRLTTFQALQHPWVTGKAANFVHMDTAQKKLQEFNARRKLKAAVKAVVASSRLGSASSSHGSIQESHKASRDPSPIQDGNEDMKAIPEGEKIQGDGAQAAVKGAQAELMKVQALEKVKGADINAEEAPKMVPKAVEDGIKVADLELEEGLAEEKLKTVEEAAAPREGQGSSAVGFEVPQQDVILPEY
Description: Inhibition of CAMK4 at 0.1 uM. In a few lines: (§3)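 Kinase panel run per ProfilerPro kit protocol. Compounds preincubated with enzyme 15 min at room temperature. Reaction started with peptide substrate (fixed 1.5 µM) and ATP at apparent Km, run 90 min, then stopped with termination buffer. Tested in duplicate. Read by microfluidic mobility-shift (Caliper), with product/(product+substrate) ratio as signal.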

The nature of experiment [6]: Inhibition of CAMK2 at 0.1 uM. The procedure, abridged:
as §3

In experiment [7] the target is T4, 5'-AMP-activated protein kinase subunit beta-1 (Homo sapiens) (UniProt Q9Y478).
T4 sequence (whole entry): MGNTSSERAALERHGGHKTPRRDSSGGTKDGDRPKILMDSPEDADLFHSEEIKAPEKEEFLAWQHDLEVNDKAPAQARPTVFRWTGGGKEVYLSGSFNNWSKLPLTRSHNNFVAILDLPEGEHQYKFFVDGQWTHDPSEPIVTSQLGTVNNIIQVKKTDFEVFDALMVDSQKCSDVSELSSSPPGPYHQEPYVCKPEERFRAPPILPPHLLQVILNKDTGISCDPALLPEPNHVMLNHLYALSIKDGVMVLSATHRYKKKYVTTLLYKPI
The experiment in a line: Inhibition of AMPK at 0.1 uM. The procedure, abridged: as §3

For experiment [8], the target named is T5, Serine/threonine-protein kinase D2 (Homo sapiens) (UniProt Q9BZL6).
T5 sequence (whole entry): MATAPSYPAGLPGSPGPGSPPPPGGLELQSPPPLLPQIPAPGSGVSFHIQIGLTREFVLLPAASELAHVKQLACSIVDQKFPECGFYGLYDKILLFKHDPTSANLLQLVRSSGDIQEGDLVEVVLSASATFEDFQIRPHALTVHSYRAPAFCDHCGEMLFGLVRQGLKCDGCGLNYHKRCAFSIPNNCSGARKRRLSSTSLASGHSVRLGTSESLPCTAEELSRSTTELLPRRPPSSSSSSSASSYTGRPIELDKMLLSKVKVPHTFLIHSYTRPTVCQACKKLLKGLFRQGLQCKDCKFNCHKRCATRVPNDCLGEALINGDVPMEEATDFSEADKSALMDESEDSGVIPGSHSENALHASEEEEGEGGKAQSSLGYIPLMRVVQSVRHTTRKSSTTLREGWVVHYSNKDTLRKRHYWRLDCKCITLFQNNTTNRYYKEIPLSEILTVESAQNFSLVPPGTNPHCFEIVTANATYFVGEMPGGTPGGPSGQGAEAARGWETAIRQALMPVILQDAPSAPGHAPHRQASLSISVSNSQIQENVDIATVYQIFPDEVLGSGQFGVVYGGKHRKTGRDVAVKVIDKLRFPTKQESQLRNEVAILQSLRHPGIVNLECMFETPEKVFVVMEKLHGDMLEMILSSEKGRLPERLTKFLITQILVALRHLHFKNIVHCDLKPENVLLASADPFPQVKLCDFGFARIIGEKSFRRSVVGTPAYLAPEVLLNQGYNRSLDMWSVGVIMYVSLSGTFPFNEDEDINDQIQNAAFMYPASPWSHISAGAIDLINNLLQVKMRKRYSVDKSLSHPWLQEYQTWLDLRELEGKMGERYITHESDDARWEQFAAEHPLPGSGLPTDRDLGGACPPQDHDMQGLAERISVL
The experiment in a line: Inhibition of PKD2 at 0.1 uM. In a few lines: as §3

For experiment [9], the target named is Serine/threonine-protein kinase pim-2 (Homo sapiens) (UniProt Q9P1W9). The experiment in a line: Inhibition of PIM2 at 0.1 uM. The procedure, abridged: as §3
Experiment [10] deals with T6, Aurora kinase A (Homo sapiens) (UniProt O14965).
T6 sequence (whole entry): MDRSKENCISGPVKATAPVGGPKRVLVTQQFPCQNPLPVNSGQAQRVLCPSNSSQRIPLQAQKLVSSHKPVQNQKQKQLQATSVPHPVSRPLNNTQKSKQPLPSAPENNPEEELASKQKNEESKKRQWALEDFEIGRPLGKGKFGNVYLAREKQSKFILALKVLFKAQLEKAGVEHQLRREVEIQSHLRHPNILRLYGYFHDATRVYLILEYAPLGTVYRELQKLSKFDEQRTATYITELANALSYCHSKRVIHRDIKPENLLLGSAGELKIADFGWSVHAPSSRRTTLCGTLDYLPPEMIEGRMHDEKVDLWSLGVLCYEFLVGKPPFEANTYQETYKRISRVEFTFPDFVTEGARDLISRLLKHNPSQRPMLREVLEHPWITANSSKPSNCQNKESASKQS
The experiment in a line: Inhibition of aurora A at 0.1 uM. The procedure, abridged: as §3

Experiment [11] has as its target Serine/threonine-protein kinase MARK1 (Homo sapiens) (UniProt Q9P0L2). The experiment in a line: Inhibition of MARK1 at 0.1 uM. The procedure, abridged: as §3
For experiment [12], the target named is Serine/threonine-protein kinase Chk2 (Homo sapiens) (UniProt O96017). The experiment in a line: Inhibition of Chk2 at 0.1 uM. The procedure, abridged:
as §3

Experiment [13] has as its system HeLa. Description: Cytotoxicity against human HeLa cells assessed as potentiation of SN-38-induced induction of DNA damaging activity at 5 uM after 48 hrs. The format is functional. The procedure, abridged: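 HeLa cells kept in MEM with 10% FBS and 1% nonessential amino acids at 37 °C, 5% CO2. Seeded cells treated after 24 h with SN-38, with or without test compound, for 48 h. Live cells measured by CCK-8 (2 h, A450), viability as percent of untreated control. Three experiments in triplicate.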

Activity calls are given as the source filed them. No cut-off for these calls is given here.

Chain of Serine/threonine-protein kinase MARK1 (Homo sapiens) (Q9P0L2 whole entry, looked up): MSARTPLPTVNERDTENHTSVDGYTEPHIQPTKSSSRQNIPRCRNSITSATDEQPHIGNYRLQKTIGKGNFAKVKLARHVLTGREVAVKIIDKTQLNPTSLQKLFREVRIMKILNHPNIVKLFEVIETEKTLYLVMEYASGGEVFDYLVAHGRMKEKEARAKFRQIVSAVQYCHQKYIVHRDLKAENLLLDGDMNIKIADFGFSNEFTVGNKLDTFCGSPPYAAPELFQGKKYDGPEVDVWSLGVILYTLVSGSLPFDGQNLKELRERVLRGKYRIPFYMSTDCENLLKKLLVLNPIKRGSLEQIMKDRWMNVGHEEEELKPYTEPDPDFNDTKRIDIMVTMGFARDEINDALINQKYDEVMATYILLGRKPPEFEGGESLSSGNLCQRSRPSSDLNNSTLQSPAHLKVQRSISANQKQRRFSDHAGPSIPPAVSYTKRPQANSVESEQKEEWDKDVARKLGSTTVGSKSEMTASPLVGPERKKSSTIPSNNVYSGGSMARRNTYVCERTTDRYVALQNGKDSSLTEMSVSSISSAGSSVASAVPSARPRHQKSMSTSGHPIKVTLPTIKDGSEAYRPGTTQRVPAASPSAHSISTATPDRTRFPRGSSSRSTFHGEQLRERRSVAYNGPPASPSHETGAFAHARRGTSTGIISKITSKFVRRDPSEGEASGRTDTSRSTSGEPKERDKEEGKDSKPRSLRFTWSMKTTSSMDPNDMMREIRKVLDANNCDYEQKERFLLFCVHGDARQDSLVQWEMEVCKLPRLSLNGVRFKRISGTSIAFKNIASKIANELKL
Chain of Serine/threonine-protein kinase pim-2 (Homo sapiens) (Q9P1W9 whole entry, looked up): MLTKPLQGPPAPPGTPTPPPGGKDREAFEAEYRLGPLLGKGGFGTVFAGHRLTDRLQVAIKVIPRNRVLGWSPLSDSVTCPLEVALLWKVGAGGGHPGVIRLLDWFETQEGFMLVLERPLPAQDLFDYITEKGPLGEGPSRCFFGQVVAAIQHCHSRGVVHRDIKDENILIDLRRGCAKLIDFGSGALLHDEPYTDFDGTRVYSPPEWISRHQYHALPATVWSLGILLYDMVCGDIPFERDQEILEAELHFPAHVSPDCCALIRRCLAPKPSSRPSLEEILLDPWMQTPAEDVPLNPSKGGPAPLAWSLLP
Chain of Serine/threonine-protein kinase Chk2 (Homo sapiens) (O96017 whole entry): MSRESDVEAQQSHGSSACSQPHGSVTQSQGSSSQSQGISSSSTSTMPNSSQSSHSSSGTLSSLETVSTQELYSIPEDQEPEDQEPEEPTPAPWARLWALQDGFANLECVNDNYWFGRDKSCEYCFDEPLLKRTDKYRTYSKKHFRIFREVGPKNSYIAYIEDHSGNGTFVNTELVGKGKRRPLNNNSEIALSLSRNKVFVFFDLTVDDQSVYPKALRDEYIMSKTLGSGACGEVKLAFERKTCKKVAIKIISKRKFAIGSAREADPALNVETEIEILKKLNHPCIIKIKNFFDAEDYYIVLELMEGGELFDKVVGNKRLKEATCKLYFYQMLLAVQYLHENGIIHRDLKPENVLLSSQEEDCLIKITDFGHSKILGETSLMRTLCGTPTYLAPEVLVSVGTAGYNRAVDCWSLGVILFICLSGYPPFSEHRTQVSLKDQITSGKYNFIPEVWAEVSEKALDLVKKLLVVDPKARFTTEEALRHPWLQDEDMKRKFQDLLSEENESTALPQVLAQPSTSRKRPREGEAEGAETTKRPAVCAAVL

For `NC(=O)c1ccc(CNC(=O)c2cc3c(c4c2[nH]c2ccccc24)C(=O)NC3=O)cc1`, the inhibition in experiment [1] was 27%.

In the case of `CC(C)(C)OC(=O)c1cc2c(c3c1[nH]c1ccccc13)C(=O)NC2=O`, in experiment [1], the inhibition is 1%.

With `N#Cc1ccc(CNC(=O)c2cc3c(c4c2[nH]c2ccccc24)C(=O)NC3=O)cc1`, in [1], the inhibition was 46%.

On to `NCCCNC(=O)c1cccc(CNC(=O)c2cc3c(c4c2[nH]c2ccccc24)C(=O)NC3=O)c1`, for which the outcome in experiment [2] and in [4] was inactive. In addition, the IC50 in experiment [3] is 251 nM.

For the compound `CN[C@@H]1C[C@H]2O[C@@](C)([C@@H]1OC)n1c3ccccc3c3c4c(c5c6ccccc6n2c5c31)C(=O)N[C@H]4O`, the outcome in experiment [2] and in experiment [4] was inactive.

On to `N=C(N)NCCCNC(=O)c1cccc(CNC(=O)c2cc3c(c4c2[nH]c2ccccc24)C(=O)NC3=O)c1`, for which the outcome in [2] and in [4] was inactive. Moreover, the IC50 in experiment [3] was 235 nM.

As for `N#Cc1cccc(CNC(=O)c2cc3c(c4c2[nH]c2ccccc24)C(=O)NC3=O)c1`, the inhibition in experiment [1] was 48%.

In the case of `NC(=O)c1cccc(CNC(=O)c2cc3c(c4c2[nH]c2ccccc24)C(=O)NC3=O)c1`, the inhibition entry in experiment [5], in experiment [6], in experiment [7], in experiment [8], in experiment [9] and in [10] was “Active” throughout. The inhibition entry in experiment [11] and in [12] was “Active” in each case. Also, the result in experiment [2] and in experiment [4] was inactive. In addition, in experiment [1], the inhibition came out at 83%. The IC50 in experiment [3] worked out at 448 nM.

With `NCCNC(=O)c1cccc(CNC(=O)c2cc3c(c4c2[nH]c2ccccc24)C(=O)NC3=O)c1`, the result in experiment [2] and in experiment [4] was inactive. Further, in experiment [3], the IC50 turned out to be 336 nM.

For the compound `N=C(N)NCCNC(=O)c1cccc(CNC(=O)c2cc3c(c4c2[nH]c2ccc(O)cc24)C(=O)NC3=O)c1`, the result in experiment [2] and in [4] was inactive. Moreover, in experiment [3], the IC50 was found to be 2.8 nM.

In the case of `O=C1NC(=O)c2c1cc(C(=O)O)c1[nH]c3ccccc3c21`, in [1], the inhibition came to 46%.

As to `NCCCNC(=O)c1cccc(CNC(=O)c2cc3c(c4c2[nH]c2ccc(O)cc24)C(=O)NC3=O)c1`, the outcome in experiment [2] and in experiment [4] was inactive. In addition, the 50% inhibitory concentration (IC50) in [3] was found to be 46 nM.

On to `N=C(N)NCCNC(=O)c1cccc(CNC(=O)c2cc3c(c4c2[nH]c2ccccc24)C(=O)NC3=O)c1`, for which the outcome in experiment [2] and in [4] was inactive. The 50% inhibitory concentration (IC50) in experiment [3] is 123 nM.

For `O=C1NC(=O)c2c1cc(C(=O)NCc1ccccc1)c1[nH]c3ccccc3c21`, the inhibition in experiment [1] turned out to be 71%. Further, the IC50 in experiment [3] worked out at 9000 nM.

Take `Cl.NCCNC(=O)c1cccc(CNC(=O)c2cc3c(c4c2[nH]c2ccc(O)cc24)C(=O)NC3=O)c1`: the “fold change (FC)” value in [13] is 4. The result in [2] and in experiment [4] was inactive. The IC50 in experiment [3] is 31 nM.

For the compound `N=C(N)NCCCNC(=O)c1cccc(CNC(=O)c2cc3c(c4c2[nH]c2ccc(O)cc24)C(=O)NC3=O)c1`, the outcome in experiment [2] and in experiment [4] was inactive. Moreover, in experiment [3], the IC50 came out at 22 nM.

A word on the inhibition: it is the share of the control response that was lost under treatment. As a reminder, the IC50 is the point on the concentration scale where inhibition reaches its midpoint.

Values taken from ChEMBL document CHEMBL1275361, “Synthesis and evaluation of 5-substituted 9-hydroxypyrrolo[3,4-c]carbazole-1,3(2H,6H)-diones as check point 1 kinase inhibitors” (Bioorg Med Chem, 2010).
